According to ChEMBL document CHEMBL3817827, “5-Substituted 3-chlorokenpaullone derivatives are potent inhibitors of Trypanosoma brucei bloodstream forms” (Bioorg Med Chem, 2016):
Calls of active or inactive are those of the source. The rule behind the calls is not given here.

What was measured:
[1] = Inhibition of Trypanosoma cruzi recombinant His-tagged TryS expressed in Escherichia coli BL21 (DE3) assessed as inorganic phosphate release after 15 mins by malachite green dye based end-point assay
Summary of the method: (§1)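 His-tagged TryS expressed in E. coli BL21(DE3), Ni-NTA then gel filtration/ion exchange purified. Reaction buffer: 100 mM HEPES pH 7.4, 5 mM DTT, 10 mM MgSO4, 0.5 mM EDTA, 9 mM NaCl, 10% DMSO; 150 µM ATP, 2 mM spermidine; glutathione 0.05 (Tb), 0.57 (Tc), 0.25 mM (Li). Stopped at 15 min, malachite green phosphate read at 650 nm, blank-corrected versus DMSO; screen at 30 µM, IC50 if >50% inhibition.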

[2] = Inhibition of Leishmania infantum recombinant His-tagged TryS expressed in Escherichia coli BL21 (DE3) assessed as inorganic phosphate release after 15 mins by malachite green dye based end-point assay; summary of the method: as §1
[3] = Selectivity index, ratio of EC50 for mouse J774 cells to EC50 for bloodstream forms of Trypanosoma brucei brucei 427 stably transfected with pHD449 plasmid; format: toxicity, cell-based; conditions: read-out: Ratio EC50
[4] = tested on: Trypanosoma brucei brucei; assay: Antitrypanosomal activity against bloodstream forms of Trypanosoma brucei brucei 427 stably transfected with pHD449 plasmid assessed as reduction in parasite viability after 24 hrs by propidium iodide staining based flow cytometry; format: functional, organism-based; conditions: Trypanosoma brucei, 427, 24 h
[5] = tested on: Trypanosoma brucei; assay: Inhibition of Trypanosoma brucei recombinant His-tagged TryS expressed in Escherichia coli BL21 (DE3) assessed as residual enzyme activity by measuring inorganic phosphate release at 30 uM after 15 mins by malachite green dye based end-point assay; summary of the method: as §1
[6] = tested on: Trypanosoma cruzi; assay: Inhibition of Trypanosoma cruzi recombinant His-tagged TryS expressed in Escherichia coli BL21 (DE3) assessed as residual enzyme activity by measuring inorganic phosphate release at 30 uM after 15 mins by malachite green dye based end-point assay; summary of the method: as §1
[7] = tested on: Trypanosoma brucei brucei; assay: Antitrypanosomal activity against bloodstream forms of Trypanosoma brucei brucei 427 stably transfected with pHD449 plasmid assessed as parasite viability at 5 uM after 24 hrs by propidium iodide staining based flow cytometry; format: functional
[8] = tested on: Leishmania infantum; assay: Inhibition of Leishmania infantum recombinant His-tagged TryS expressed in Escherichia coli BL21 (DE3) assessed as residual enzyme activity by measuring inorganic phosphate release at 30 uM after 15 mins by malachite green dye based end-point assay; summary of the method: as §1
[9] = Aqueous solubility of compound in phosphate buffer at 0.25 mg at pH 7.4 after 48 hrs by HPLC based shake flask method; format: physicochemical
[10] = organism: Sus scrofa; assay: Inhibition of porcine brain CK1delta/epsilon at 10 uM using CKS peptide as substrate after 30 mins by scintillation counting method
Summary of the method: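 Native porcine brain CK1δ/ε purified on axin 2-sepharose, assayed with 0.67 µg CKS peptide and 15 µM ATP, 30 min at 30 °C; phosphate incorporation captured on P81 paper, counted by scintillation, expressed as % of activity without inhibitor.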

[11] = molecular target: CDK9/cyclin T1 (Homo sapiens) (UniProt O60563+P50750); assay: Inhibition of human recombinant CDK9/cyclinT expressed in insect cells at 10 uM using CDK7/9-Tide as substrate after 30 mins by scintillation counting method
Summary of the method: (§2)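 Radiometric kinase assay with 15 µM ATP, 30 min at 30 °C in buffer A (10 mM MgCl2, 1 mM EGTA, 1 mM DTT, 25 mM Tris-HCl pH 7.5, 50 µg/mL heparin); BSA 0.15 mg/mL added except for CDK2. Substrates: histone H1 (CDK1, CDK2, CDK5), CDK7/9-Tide (CDK9), RS peptide (DYRK1A, CLK1), GS-1 (GSK-3). Stopped onto P81 paper, acid-washed, scintillation counted; activity as % of DMSO control.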

[12] = molecular target: Glycogen synthase kinase-3 (Sus scrofa) (UniProt B2LUN4+I6LNT8); assay: Inhibition of porcine brain GSK-3alpha/beta at 10 uM using GS-1 as substrate after 30 mins by scintillation counting method; summary of the method: as §2
[13] = molecular target: Cyclin-dependent kinase 5/CDK5 activator 1 (Homo sapiens) (UniProt Q00535+Q15078); assay: Inhibition of human recombinant CDK5/p25 expressed in Escherichia coli at 10 uM using histone H1 as substrate after 30 mins by scintillation counting method; summary of the method: as §2
Cyclin-dependent kinase 5/CDK5 activator 1 (Homo sapiens), sequence (Q00535 whole entry): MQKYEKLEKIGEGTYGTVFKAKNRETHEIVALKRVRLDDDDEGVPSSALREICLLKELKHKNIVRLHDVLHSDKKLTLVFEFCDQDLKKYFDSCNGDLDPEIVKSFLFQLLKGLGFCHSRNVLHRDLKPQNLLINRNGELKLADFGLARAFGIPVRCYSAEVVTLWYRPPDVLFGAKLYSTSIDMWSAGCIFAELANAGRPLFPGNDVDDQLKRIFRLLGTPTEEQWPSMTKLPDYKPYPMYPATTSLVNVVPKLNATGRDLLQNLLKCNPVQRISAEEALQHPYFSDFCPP
Cyclin-dependent kinase 5/CDK5 activator 1 (Homo sapiens), sequence (Q15078 99-307 partner limits assumed): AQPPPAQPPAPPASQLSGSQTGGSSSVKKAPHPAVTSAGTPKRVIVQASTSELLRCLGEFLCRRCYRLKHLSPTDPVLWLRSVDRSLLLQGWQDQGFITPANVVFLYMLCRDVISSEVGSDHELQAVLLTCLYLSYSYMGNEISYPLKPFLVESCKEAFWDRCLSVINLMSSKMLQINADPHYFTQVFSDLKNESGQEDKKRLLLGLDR

[14] = molecular target: Dual specificity tyrosine-phosphorylation-regulated kinase 1A (Homo sapiens) (UniProt Q13627); assay: Inhibition of GST-tagged human recombinant DYRK1A expressed in Escherichia coli at 10 uM after 30 mins by scintillation counting method; summary of the method: as §2
[15] = molecular target: Dual specificity protein kinase CLK1 (Mus musculus) (UniProt P22518); assay: Inhibition of GST-tagged mouse recombinant CLK1 expressed in Escherichia coli at 10 uM after 30 mins by scintillation counting method; summary of the method: as §2
Dual specificity protein kinase CLK1 (Mus musculus), sequence (P22518 whole entry, looked up): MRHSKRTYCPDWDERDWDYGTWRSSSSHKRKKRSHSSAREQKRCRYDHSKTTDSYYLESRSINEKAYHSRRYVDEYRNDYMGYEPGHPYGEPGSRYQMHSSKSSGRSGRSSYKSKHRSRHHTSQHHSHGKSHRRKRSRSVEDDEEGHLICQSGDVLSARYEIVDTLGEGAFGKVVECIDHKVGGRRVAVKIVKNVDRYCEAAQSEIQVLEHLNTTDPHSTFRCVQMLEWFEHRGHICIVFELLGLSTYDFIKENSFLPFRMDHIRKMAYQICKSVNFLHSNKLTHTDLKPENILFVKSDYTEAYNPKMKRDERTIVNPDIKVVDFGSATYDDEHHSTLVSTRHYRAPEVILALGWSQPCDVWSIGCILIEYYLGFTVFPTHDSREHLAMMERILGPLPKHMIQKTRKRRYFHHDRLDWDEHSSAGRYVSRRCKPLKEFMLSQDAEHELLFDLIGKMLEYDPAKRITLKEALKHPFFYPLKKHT

[16] = molecular target: CDK2/Cyclin A2 (Homo sapiens) (UniProt P24941+P20248); assay: Inhibition of human recombinant CDK2/cyclin A at 10 uM using histone H1 as substrate after 30 mins by scintillation counting method; format: protein-complex assay; summary of the method: as §2
[17] = tested on: Asteroidea; assay: Inhibition of M phase starfish oocytes CDK1/cyclin B at 10 uM using histone H1 as substrate after 30 mins by scintillation counting method; summary of the method: as §2

| Compound | IC50 [1] | IC50 [2] | selectivity ratio [3] | EC50 [4] | Activity [5] | Activity [6] | Activity [7] | Activity [8] | also measured |
| --- | --- | --- | --- | --- | --- | --- | --- | --- | --- |
| COc1ccc(CNC(=O)CN2C(=O)Cc3c([nH]c4ccc(Br)cc34)-c3ccc(Cl)cc32)cc1 | 11 µM | 24 µM | 22 | 1 µM | 53.5% |  |  |  |  |
| O=C(CN1C(=O)Cc2c([nH]c3ccc(Br)cc23)-c2ccc(Cl)cc21)NCc1ccncc1 |  | 1.2 µM |  |  | 65.2% | 58.1% | 49.1% |  |  |
| O=C(CN1C(=O)Cc2c([nH]c3ccc(Br)cc23)-c2ccc(Cl)cc21)NCc1cccc(Cl)c1 | 11 µM | 17 µM | 91 | 1.1 µM | 55.9% |  |  |  |  |
| CNCCNC(=O)CN1C(=O)Cc2c([nH]c3ccc(C(F)(F)F)cc23)-c2ccccc21 |  | 0.35 µM | 1 | 8.3 µM | 70% | 44.5% |  |  |  |
| O=C(CN1C(=O)Cc2c([nH]c3ccc(Br)cc23)-c2ccc(Cl)cc21)NCc1ccc(C(F)(F)F)cc1 | 9 µM |  | > 18 | 1.8 µM | 63.5% |  |  | 55.4% |  |
| O=C(CN1C(=O)Cc2c([nH]c3ccc(Br)cc23)-c2ccc(Cl)cc21)NCc1cccnc1 | 9 µM | 11 µM |  |  | 64.8% |  | 59.4% |  |  |
| O=C(CN1C(=O)Cc2c([nH]c3ccc(Br)cc23)-c2ccc(Cl)cc21)NCc1ccc(Cl)cc1 | 11 µM |  | > 62 | 0.8 µM | 50.1% |  |  | 109% |  |
| Cc1ccc(CNC(=O)CN2C(=O)Cc3c([nH]c4ccc(Br)cc34)-c3ccc(Cl)cc32)cc1 | 9 µM |  | > 167 | 0.3 µM | 53.7% |  |  | 48.6% | solubility thermodynamic at 48 h [9]: < 0.48 µM |
| O=C(CN1C(=O)Cc2c([nH]c3ccc(Br)cc23)-c2ccc(Cl)cc21)NCc1ccccn1 |  |  |  |  | 75.8% | 54.8% | 33.8% | 95.5% |  |
| O=C(CN1C(=O)Cc2c([nH]c3ccc(Br)cc23)-c2ccc(Cl)cc21)NCc1ccccc1Cl | 11 µM | 23 µM |  |  | 55.3% |  | 53.2% |  |  |
| O=C(CN1C(=O)Cc2c([nH]c3ccc(Br)cc23)-c2ccc(Cl)cc21)NCc1ccc(O)cc1 | 9 µM | 10 µM | 238 | 0.84 µM | 58% |  |  |  | solubility thermodynamic at 48 h [9]: < 4.8 µM |
| O=C(CN1C(=O)Cc2c([nH]c3ccc(Br)cc23)-c2ccc(Cl)cc21)NCc1ccc(Cl)c(Cl)c1 | 9 µM | 19 µM | 12 | 0.84 µM | 42% |  |  |  |  |
| O=C(CN1C(=O)Cc2c([nH]c3ccc(Br)cc23)-c2ccc(Cl)cc21)NCc1ccccc1 |  |  | 1410 | 0.04 µM | 45.2% | 72.8% |  | 50% | inhibition [10]: inactive; inhibition [11]: inactive; inhibition [12]: inactive; inhibition [13]: inactive; inhibition [14]: inactive; inhibition [15]: inactive; solubility thermodynamic at 48 h [9]: < 0.49 µM; inhibition [16]: inactive; inhibition [17]: inactive |
